Results: ChEMBL document CHEMBL2429860, “4-Phenyl-3,4-dihydroquinolone derivatives from Aspergillus nidulans MA-143, an endophytic fungus isolated from the mangrove plant Rhizophora stylosa” (J Nat Prod, 2013)
Activity calls are given as the source filed them. The calls are words filed in the database; no cut-off is given here.

How the values were obtained:
K562 = test: Cytotoxicity against human K562 cells; type: functional, cell-based
HL-60 = test: Cytotoxicity against human HL60 cells; type: functional, cell-based
MDA-MB-231 = test: Cytotoxicity against human MDA-MB-231 cells; type: functional, cell-based
Bel-7402 = test: Cytotoxicity against human Bel7402 cells; type: functional, cell-based
Escherichia coli = test: Antibacterial activity against Escherichia coli by well diffusion method; type: functional, organism-based
Method in brief: (§1)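 Agar well diffusion test run against E. coli and S. aureus, with chloromycetin as the positive control.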

Staphylococcus aureus = test: Antibacterial activity against Staphylococcus aureus by well diffusion method; type: functional, organism-based; method in brief: as §1
[1] = Toxicity in brine shrimp; type: organism-based; conditions: artemia salina, in vivo; read-out: LD50 (the source's name)
Method in brief: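 Lethality test using brine shrimp (Artemia salina).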

Compound: CO[C@@H]1C(=O)Nc2ccccc2[C@@]1(O)c1ccccc1
- Activity (K562): inactive
- Activity (HL-60): inactive
- Activity (MDA-MB-231): inactive
- Activity (Bel-7402): inactive
- Activity (Escherichia coli): inactive
- Activity (Staphylococcus aureus): inactive

Compound: CO[C@@H]1C(=O)Nc2ccc(O)cc2[C@@]1(O)c1ccccc1
- Activity (K562): inactive
- Activity (HL-60): inactive
- Activity (MDA-MB-231): inactive
- Activity (Bel-7402): inactive
- Activity (Escherichia coli): inactive
- Activity (Staphylococcus aureus): inactive

Compound: CO[C@@H]1C(=O)Nc2ccc(/C=C/[C@]3(C)CCC(=O)[C@@H](C)C3)c(O)c2[C@@]1(O)c1ccccc1 [AFLAQUINOLONE A]
- LC50 [1]: 5.5 µM

Compound: C=C(C)[C@H]1CC[C@](C)(/C=C/c2ccc3c(c2O)[C@@](O)(c2ccccc2)[C@H](OC)C(=O)N3)O1
- Activity (K562): inactive
- Activity (HL-60): inactive
- Activity (MDA-MB-231): inactive
- Activity (Bel-7402): inactive
- Activity (Escherichia coli): inactive
- Activity (Staphylococcus aureus): inactive

Compound: CO[C@@H]1C(=O)Nc2ccc(/C=C/[C@@]3(C)CC[C@H](C(C)(C)O)O3)c(O)c2[C@@]1(O)c1ccccc1
- LC50 [1]: 7.1 µM
- Activity (K562): inactive
- Activity (HL-60): inactive
- Activity (MDA-MB-231): inactive
- Activity (Bel-7402): inactive
- Activity (Escherichia coli): inactive
- Activity (Staphylococcus aureus): inactive

Compound: CO[C@@H]1C(=O)Nc2ccc(CC=C(C)C)c(O)c2[C@@]1(O)c1ccccc1
- LC50 [1]: 4.5 µM
- Activity (K562): inactive
- Activity (HL-60): inactive
- Activity (MDA-MB-231): inactive
- Activity (Bel-7402): inactive
- Activity (Escherichia coli): inactive
- Activity (Staphylococcus aureus): inactive

Compound: O=C1Nc2ccccc2[C@@](O)(c2ccc(O)cc2)[C@@H]1O
- Activity (K562): inactive
- Activity (HL-60): inactive
- Activity (MDA-MB-231): inactive
- Activity (Bel-7402): inactive
- Activity (Escherichia coli): inactive
- Activity (Staphylococcus aureus): inactive
